# In paper PMC2223369 (The Journal of General Physiology, 1999):
# Tests used:
# [1] = tested on: alpha subunit of type IIA sodium channels; experiment: Fast peptide block of LqTx-modified sodium channels, whole-cell patch clamp; type: cell-based, rat; conditions: 100 nM LqTx; for fast block of LqTx-modified sodium channels (in words) / fraction of extrapolated peak sodium current unblocked at steady state: 1 mM peptide intracellular, 0 mV; for k u(0 mV), unblocking rate / k b(0 mV), blocking rate: 1 mM peptide, SEM; for k u(0 mV), unblocking rate: calculated from τ and Fss by Eq. 3, mean ± SEM; for k b(0 mV), blocking rate: calculated from τ and Fss by Eq. 2, mean ± SEM
# Procedure, shortened: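 CHO cells stably expressing the channel alpha subunit, recorded 24 h after subculture; whole-cell patch clamp at 22–25°C. Pipette carries 1 mM test peptide, and recording starts about 20 min after break-in. LqTx-modified currents are elicited by steps from −80 mV to 0 mV. Decay is fit to a single exponential, with Fss = B/(A+B). kb and ku come from τ and Fss.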
# [2] = tested on: alpha subunit of type IIA sodium channels; experiment: Use-dependent block, conditioning pulse protocol; type: cell-based, rat; conditions: for use-dependent block, conditioning pulse protocol (in words): Fig. 5 and 6; for use-dependent block at 200 mV: wild-type channels, conditioning pulses to 200 mV
# sodium channels = conditions: ref Eaholtz et al., cited from earlier work
# [3] = tested on: alpha subunit of type IIA sodium channels; experiment: Recovery from fast block, two-pulse voltage protocol; type: cell-based, rat; conditions: for time constant of recovery from fast block at −80 mV: interpulse −80 mV, mean ± SEM, n = 5
# Procedure, shortened: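 CHO cells stably expressing the channel alpha subunit, under whole-cell clamp at 22–25°C with 1 mM test peptide in the pipette; channels LqTx-modified. Two 0-mV test pulses give the ratio I2/I1. The protocol is repeated 20× with the interpulse interval increased by Δt each time. Interpulse voltage is −80, −100, −120 or −140 mV. Recovery versus interval is fit to a single exponential for the time constant.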
# [4] = 1 mM peptide, channels not modified by LqTx
compound,measurement,setting,value
KIFMT-NH2,fast block of LqTx-modified sodium channels (in words),[1],rapidly blocked LqTx-modified sodium currents
same,"k u(0 mV), unblocking rate",[1],386 ± 81 s⁻¹
same,"use-dependent block, conditioning pulse protocol (in words)",[2]; [4],much less effective than ac-KIFMK-NH2
cyclic KIFMK (head to tail),fast block of LqTx-modified sodium channels (in words),[1],did not exhibit significant fast block
same,"use-dependent block, conditioning pulse protocol (in words)",[2]; [4],nearly as potent in use-dependent block as ac-KIFMK-NH2
same,use-dependent block at 200 mV,[2]; 1 mM peptide,~100%
ac-KAFAK-NH2,"use-dependent block, conditioning pulse protocol (in words)",[2]; [4],less effective
same,use-dependent block at 200 mV,[2]; 1 mM peptide,> 60%
same,fast block of sodium channels (in words),sodium channels; 1994,did not produce fast block
"NC(=O)[C@@H](N)Cc1ccccc1 [F-NH2, phenylalanine-amide]","use-dependent block, conditioning pulse protocol (in words)",[2]; [4],not effective in use-dependent block
FM-NH2,"use-dependent block, conditioning pulse protocol (in words)",[2]; [4],not effective in use-dependent block
KIFM-NH2,fraction of extrapolated peak sodium current unblocked at steady state,[1],42%
same,"k b(0 mV), blocking rate",[1],1751 ± 163 s⁻¹
same,"k u(0 mV), unblocking rate",[1],1283 ± 149 s⁻¹
same,"use-dependent block, conditioning pulse protocol (in words)",[2]; [4],substantial use-dependent block
ac-KIFMK-NH2,fraction of extrapolated peak sodium current unblocked at steady state,[1],21%
same,"k u(0 mV), unblocking rate",[1],587 ± 40 s⁻¹
same,time constant of recovery from fast block at −80 mV,"[3]; 1 mM peptide, LqTx-modified channels",0.9 ms
same,time constant of recovery from fast block at −80 mV,"[3]; 1 mM peptide, LqTx-modified channels, SEM",0.9 ± 0.3 ms
same,time constant of recovery from fast block at −100 mV,"[3]; 1 mM peptide, LqTx-modified channels, interpulse −100 mV, n = 6",0.6 ± 0.1 ms
same,time constant of recovery from fast block at −120 mV,"[3]; 1 mM peptide, LqTx-modified channels, interpulse −120 mV, n = 6",0.4 ± 0.1 ms
same,time constant of recovery from fast block at −140 mV,"[3]; 1 mM peptide, LqTx-modified channels, interpulse −140 mV, n = 4",0.3 ± 0.1 ms
same,time at which recovery from fast block was half complete,[3]; −80 mV,0.9 ms
same,"fractional current (I12/I1) after 10 conditioning pulses to 200 mV, LqTx-modified channels","[2]; 1 mM peptide, 100 nM LqTx, n = 6, mean ± SEM, SEM",0.03 ± 0.02
same,use-dependent block in the absence or presence of LqTx,"[2]; 1.0 mM peptide, 200-mV conditioning pulses",> 95%
same,conditioning voltage of half-maximal use-dependent block,"[2]; 1 mM peptide, channels not modified by LqTx, Fig. 5 A",+125 mV
same,use-dependent block with conditioning pulses more positive than 150 mV,"[2]; 1.5 mM peptide, three cells, unmodified channels",~100%
same,δ of use-dependent block,[2]; mean zδ divided by two (two positive charges),0.5
same,time for half-maximal recovery from use-dependent block,[2]; −80 mV,more than 90 s
same,δ value of fast block,"sodium channels; voltage dependence of fast block, 1998",0.3
ac-DIFMT-NH2,fast block of LqTx-modified sodium channels (in words),[1],did not produce significant fast block
same,"use-dependent block, conditioning pulse protocol (in words)",[2]; [4],no effect at all
ac-RIFMR-NH2,fast block of LqTx-modified sodium channels (in words),[1],rapidly blocked LqTx-modified sodium currents
same,"k u(0 mV), unblocking rate",[1],222 ± 33 s⁻¹
same,"use-dependent block, conditioning pulse protocol (in words)",[2]; [4],significantly more potent than ac-KIFMK-NH2
Ac-KIFMTK-NH2,"k b(0 mV), blocking rate",[1],2881 ± 263 s⁻¹
same,"k u(0 mV), unblocking rate",[1],731 ± 8 s⁻¹
same,"use-dependent block, conditioning pulse protocol (in words)",[2]; [4],poor use-dependent blocker
DIFMK-NH2,"use-dependent block, conditioning pulse protocol (in words)",[2]; [4],much less effective than ac-KIFMK-NH2
ac-KIQMK-NH2,"use-dependent block, conditioning pulse protocol (in words)",[2]; [4],did not produce significant block
same,fast block of sodium channels (in words),sodium channels; 1994,did not produce fast block
same,use-dependent block (in words),sodium channels; 1994,ineffective in use-dependent block
